Source: ChEMBL document CHEMBL2417457, “Octahydropyrrolo[3,4-c]pyrrole negative allosteric modulators of mGlu1” (Bioorg Med Chem Lett, 2013)
Active and inactive are the calls of the source. The rule behind the calls is not given here.

Assays:
[1] = target: T1, Metabotropic glutamate receptor 1 (Homo sapiens, UniProt Q13255); assay: Negative allosteric modulation of human mGlu1 receptor expressed in HEK293A TREx cells assessed as calcium flux at 30 uM after 45 mins relative to glutamate; format: functional, cell-based; details: HEK293-A
Summary of the method: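 Tetracycline-induced HEK293A TREx cells expressing human mGlu1 were loaded with Fluo-4 for Ca2+ flux. Test compound was given at 30 μM. Response amplitude is expressed as a percentage of the maximal response to 100 μM glutamate, averaged over n ≥ 3.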
Target sequence in this assay (Q13255 19-1194 limits assumed): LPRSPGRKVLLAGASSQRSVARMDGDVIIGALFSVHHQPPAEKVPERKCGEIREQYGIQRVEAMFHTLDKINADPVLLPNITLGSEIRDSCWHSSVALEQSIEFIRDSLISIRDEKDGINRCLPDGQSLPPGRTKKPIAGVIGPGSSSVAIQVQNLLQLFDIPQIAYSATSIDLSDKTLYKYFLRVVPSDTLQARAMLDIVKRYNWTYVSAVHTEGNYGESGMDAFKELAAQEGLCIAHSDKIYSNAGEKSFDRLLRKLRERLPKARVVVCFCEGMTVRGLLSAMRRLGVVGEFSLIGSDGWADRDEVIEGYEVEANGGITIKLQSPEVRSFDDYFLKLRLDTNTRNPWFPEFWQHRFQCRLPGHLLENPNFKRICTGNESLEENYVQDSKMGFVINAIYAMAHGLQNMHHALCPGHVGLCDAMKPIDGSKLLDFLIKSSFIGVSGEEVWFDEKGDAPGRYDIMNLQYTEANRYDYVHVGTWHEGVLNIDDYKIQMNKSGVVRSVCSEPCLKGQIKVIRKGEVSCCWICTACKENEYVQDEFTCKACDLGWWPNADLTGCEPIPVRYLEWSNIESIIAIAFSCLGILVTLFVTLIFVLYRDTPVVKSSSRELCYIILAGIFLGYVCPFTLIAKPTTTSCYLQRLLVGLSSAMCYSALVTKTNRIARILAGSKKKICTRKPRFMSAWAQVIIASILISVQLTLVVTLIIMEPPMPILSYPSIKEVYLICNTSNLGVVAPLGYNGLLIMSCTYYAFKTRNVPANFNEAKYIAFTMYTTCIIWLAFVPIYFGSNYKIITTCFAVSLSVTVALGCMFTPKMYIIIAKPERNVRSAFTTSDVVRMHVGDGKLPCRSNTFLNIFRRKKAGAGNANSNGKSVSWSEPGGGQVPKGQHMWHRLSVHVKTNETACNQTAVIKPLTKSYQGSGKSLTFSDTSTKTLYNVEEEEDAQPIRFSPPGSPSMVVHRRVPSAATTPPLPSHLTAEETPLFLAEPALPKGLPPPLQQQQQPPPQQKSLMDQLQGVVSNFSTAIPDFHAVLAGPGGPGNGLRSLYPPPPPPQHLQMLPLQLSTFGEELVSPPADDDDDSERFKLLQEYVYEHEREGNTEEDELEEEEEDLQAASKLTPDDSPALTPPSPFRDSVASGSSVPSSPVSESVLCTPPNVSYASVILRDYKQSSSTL

Plasma = assay: Fraction unbound in rat plasma; format: ADME, cell-free
Summary of the method: (§1)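 Unbound fraction was determined by equilibrium dialysis against rat plasma or rat brain homogenate.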

[2] = target: T1, Metabotropic glutamate receptor 1; assay: Negative allosteric modulation of human mGlu1 receptor expressed in HEK293A TREx cells assessed as calcium flux after 45 mins; format: functional, cell-based, HEK293-A
Summary of the method: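 HEK293A TREx cells stably expressing human mGlu1 were induced overnight with 50 ng/mL tetracycline at 37 °C. Ten-point 1:3 compound series were added for 2.3 min, then an EC20 of glutamate, then an EC80 of glutamate 1.9 min later. Ca2+ flux was read for 1.7 min. Values are the average of n ≥ 3.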
Target sequence in this assay (Q13255 whole entry): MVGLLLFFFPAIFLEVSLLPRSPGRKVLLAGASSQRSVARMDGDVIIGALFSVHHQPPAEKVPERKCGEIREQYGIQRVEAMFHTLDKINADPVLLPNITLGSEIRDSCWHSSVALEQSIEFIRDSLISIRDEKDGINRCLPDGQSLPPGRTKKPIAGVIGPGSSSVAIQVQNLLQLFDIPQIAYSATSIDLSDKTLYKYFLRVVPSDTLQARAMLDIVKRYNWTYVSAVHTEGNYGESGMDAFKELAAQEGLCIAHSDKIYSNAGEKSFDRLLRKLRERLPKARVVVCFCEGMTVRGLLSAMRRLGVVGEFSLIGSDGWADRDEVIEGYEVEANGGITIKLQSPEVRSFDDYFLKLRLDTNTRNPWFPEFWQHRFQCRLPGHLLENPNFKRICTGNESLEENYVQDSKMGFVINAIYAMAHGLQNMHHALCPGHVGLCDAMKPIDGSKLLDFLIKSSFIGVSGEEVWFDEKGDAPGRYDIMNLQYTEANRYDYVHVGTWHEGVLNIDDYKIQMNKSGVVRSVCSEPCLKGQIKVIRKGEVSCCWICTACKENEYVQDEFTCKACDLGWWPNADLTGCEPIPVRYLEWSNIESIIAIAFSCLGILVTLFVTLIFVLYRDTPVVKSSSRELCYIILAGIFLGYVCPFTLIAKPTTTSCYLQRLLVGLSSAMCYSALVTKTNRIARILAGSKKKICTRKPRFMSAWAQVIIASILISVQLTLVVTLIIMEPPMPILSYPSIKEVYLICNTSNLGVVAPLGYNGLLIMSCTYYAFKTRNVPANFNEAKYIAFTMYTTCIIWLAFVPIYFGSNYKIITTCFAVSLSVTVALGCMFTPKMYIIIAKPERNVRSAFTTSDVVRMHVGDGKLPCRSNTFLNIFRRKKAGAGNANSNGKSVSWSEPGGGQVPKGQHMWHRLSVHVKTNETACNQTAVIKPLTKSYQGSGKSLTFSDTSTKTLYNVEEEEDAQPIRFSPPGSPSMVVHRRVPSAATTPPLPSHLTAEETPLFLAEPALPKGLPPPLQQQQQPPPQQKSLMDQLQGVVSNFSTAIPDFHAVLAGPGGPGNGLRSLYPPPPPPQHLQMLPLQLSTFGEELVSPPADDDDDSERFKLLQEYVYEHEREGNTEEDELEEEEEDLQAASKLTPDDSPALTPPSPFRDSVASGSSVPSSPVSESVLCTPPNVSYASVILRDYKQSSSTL

[3] = target: T1, Metabotropic glutamate receptor 1; assay: Negative allosteric modulation of human mGlu1 receptor up to 30 uM
[4] = target: Metabotropic glutamate receptor 5 (Rattus norvegicus, UniProt P31424); assay: Negative allosteric modulation of mGlu5 receptor (unknown origin) by cell based assay
Metabotropic glutamate receptor 5, sequence (P31424 whole entry): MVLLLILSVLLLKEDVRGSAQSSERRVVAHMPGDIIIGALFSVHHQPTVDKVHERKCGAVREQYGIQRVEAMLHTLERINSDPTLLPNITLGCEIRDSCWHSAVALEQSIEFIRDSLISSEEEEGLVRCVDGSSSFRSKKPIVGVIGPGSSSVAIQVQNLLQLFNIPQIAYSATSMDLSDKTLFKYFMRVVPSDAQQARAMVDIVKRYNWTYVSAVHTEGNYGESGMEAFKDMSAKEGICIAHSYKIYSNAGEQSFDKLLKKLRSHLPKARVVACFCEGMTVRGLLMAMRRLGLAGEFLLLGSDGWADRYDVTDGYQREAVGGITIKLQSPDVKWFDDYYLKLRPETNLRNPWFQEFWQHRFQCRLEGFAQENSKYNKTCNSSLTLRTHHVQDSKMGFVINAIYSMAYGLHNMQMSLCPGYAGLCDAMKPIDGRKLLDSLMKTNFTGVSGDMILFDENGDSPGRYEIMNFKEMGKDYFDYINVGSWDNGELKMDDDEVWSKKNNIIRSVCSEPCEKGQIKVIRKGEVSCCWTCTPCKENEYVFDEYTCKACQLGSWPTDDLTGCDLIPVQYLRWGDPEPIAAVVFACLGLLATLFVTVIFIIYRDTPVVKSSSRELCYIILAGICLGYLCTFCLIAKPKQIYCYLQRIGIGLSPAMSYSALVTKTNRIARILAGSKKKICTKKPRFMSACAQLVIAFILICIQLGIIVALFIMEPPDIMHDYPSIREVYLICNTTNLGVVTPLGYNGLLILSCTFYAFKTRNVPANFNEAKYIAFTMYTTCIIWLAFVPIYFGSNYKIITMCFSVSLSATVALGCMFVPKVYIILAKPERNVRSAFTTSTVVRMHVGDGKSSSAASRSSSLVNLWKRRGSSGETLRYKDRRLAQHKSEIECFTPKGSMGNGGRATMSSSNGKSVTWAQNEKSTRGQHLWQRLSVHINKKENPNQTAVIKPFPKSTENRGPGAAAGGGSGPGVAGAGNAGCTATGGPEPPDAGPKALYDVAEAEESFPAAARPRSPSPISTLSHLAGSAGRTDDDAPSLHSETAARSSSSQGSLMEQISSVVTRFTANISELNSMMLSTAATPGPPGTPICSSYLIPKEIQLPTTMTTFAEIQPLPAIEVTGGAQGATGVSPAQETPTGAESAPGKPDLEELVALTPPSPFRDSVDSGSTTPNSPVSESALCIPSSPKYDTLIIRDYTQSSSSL

[5] = target: Metabotropic glutamate receptor 3 (Homo sapiens) (UniProt Q14832); assay: Negative allosteric modulation of mGlu3 receptor (unknown origin) by cell based assay
Summary of the method: (§2)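 Selectivity against other mGlu subtypes was tested in cell-based functional assays with compound at 10 μM.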

Brain = assay: Fraction unbound in rat brain; format: ADME, tissue-based; summary of the method: as §1
Cytochrome P450 3A4 = Cytochrome P450 3A4 (Homo sapiens, UniProt P08684); assay: Inhibition of CYP3A4 in human liver microsomes in presence of NADPH; format: ADME, Microsome
Cytochrome P450 3A4, sequence (P08684 whole entry): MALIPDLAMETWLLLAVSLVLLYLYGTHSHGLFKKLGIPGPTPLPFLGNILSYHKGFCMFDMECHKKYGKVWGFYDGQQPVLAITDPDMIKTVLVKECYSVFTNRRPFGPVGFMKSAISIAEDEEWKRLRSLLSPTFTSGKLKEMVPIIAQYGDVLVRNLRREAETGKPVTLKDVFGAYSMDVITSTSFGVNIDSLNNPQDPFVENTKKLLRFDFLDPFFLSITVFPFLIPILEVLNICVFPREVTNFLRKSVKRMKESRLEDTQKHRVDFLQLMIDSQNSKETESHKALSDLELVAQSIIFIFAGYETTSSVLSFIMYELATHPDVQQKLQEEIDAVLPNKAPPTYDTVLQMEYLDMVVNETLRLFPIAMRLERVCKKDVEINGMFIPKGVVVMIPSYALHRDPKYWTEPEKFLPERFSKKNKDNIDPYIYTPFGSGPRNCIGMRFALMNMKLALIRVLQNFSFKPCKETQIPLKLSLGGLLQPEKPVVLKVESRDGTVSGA

Rattus norvegicus = species on record: Rattus norvegicus; assay: Binding affinity to rat sodium channel site 2 by radioligand binding assay; details: concentration not given here
Summary of the method: (§3)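 Compound was screened at 10 μM in a commercial radioligand binding panel of 68 GPCRs, ion channels, kinases and transporters.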

[6] = target: Metabotropic glutamate receptor 4 (Homo sapiens) (UniProt Q14833); assay: Negative allosteric modulation of mGlu4 receptor (unknown origin) by cell based assay; summary of the method: as §2
[7] = target: Metabotropic glutamate receptor 2 (Homo sapiens) (UniProt Q14416); assay: Negative allosteric modulation of mGlu2 receptor (unknown origin) by cell based assay; summary of the method: as §2
[8] = target: Sigma non-opioid intracellular receptor 1 (Homo sapiens) (UniProt Q99720); assay: Binding affinity to human sigma1 receptor by radioligand binding assay; details: concentration not given here; summary of the method: as §3
Cytochrome P450 2D6 = Cytochrome P450 2D6 (Homo sapiens, UniProt P10635); assay: Inhibition of CYP2D6 in human liver microsomes in presence of NADPH; format: ADME, Microsome
Cytochrome P450 2D6, sequence (P10635 whole entry): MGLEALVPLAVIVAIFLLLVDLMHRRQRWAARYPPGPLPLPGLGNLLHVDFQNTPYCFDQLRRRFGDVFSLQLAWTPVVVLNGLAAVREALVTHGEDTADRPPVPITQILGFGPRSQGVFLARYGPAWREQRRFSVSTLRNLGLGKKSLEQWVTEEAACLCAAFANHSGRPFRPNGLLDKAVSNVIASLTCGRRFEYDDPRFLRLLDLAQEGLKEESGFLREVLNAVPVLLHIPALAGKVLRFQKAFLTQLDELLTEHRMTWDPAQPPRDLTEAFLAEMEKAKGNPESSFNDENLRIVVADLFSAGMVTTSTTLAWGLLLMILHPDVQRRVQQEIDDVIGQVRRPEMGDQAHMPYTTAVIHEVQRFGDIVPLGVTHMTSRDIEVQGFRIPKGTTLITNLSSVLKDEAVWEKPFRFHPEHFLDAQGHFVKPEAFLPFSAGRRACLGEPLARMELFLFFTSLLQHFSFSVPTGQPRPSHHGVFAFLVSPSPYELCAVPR

[9] = target: Kappa-type opioid receptor (Homo sapiens) (UniProt P41145); assay: Binding affinity to human kappa opioid receptor by radioligand binding assay; details: concentration not given here; summary of the method: as §3
Cytochrome P450 1A2 = target: T2, Cytochrome P450 1A2 (Homo sapiens, UniProt P05177); assay: Inhibition of CYP1A2 in human liver microsomes in presence of NADPH; format: ADME, Microsome
T2 sequence (P05177 whole entry): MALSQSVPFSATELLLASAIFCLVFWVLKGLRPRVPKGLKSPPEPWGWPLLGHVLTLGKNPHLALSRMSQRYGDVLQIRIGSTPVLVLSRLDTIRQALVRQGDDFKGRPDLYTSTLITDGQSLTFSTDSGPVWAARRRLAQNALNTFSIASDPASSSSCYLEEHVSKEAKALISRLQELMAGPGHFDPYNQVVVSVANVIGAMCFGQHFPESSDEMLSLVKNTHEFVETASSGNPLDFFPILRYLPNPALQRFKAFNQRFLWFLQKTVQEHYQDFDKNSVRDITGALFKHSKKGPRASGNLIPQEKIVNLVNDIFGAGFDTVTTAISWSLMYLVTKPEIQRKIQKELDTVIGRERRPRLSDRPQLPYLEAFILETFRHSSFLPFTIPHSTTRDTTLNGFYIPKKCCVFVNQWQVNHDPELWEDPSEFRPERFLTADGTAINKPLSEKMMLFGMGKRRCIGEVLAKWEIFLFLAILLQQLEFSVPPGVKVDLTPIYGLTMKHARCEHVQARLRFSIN

[10] = target: T3, 5-hydroxytryptamine receptor 3A (Homo sapiens) (UniProt P46098); assay: Binding affinity to human 5HT3 receptor by radioligand binding assay; details: concentration not given here; summary of the method: as §3
T3 sequence (whole entry): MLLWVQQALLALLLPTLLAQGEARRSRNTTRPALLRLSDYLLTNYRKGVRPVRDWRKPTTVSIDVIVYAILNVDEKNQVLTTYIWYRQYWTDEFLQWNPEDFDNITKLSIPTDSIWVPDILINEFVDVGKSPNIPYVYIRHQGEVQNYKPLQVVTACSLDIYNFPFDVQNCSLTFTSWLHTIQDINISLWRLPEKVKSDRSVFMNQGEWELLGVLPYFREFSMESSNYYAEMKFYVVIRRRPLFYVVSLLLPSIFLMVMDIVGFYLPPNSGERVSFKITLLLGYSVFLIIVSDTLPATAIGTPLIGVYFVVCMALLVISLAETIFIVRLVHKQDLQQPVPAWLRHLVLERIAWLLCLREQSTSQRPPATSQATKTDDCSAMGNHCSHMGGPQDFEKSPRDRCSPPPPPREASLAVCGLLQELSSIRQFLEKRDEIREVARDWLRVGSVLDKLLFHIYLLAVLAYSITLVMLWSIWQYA

[11] = target: Metabotropic glutamate receptor 5 (Rattus norvegicus) (UniProt P31424); assay: Negative allosteric modulation of rat mGlu5 receptor at 30 uM relative to glutamate
Cytochrome P450 2C9 = Cytochrome P450 2C9 (Homo sapiens, UniProt P11712); assay: Inhibition of CYP2C9 in human liver microsomes in presence of NADPH; format: ADME, Microsome
Cytochrome P450 2C9, sequence (P11712 whole entry): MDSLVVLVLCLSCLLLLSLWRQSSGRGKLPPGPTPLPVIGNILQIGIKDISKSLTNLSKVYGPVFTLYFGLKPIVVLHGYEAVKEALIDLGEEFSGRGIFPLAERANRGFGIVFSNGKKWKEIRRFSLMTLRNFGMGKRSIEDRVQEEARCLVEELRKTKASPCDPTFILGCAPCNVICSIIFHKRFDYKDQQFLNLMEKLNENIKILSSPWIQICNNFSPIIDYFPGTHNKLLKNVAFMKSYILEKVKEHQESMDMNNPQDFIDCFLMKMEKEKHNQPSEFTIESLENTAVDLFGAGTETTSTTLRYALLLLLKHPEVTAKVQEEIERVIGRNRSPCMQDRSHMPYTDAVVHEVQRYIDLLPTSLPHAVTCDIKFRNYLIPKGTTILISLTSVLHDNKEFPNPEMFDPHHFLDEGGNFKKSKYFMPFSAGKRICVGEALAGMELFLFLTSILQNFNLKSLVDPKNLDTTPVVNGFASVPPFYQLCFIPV

[12] = target: Metabotropic glutamate receptor 6 (Homo sapiens) (UniProt O15303); assay: Negative allosteric modulation of mGlu6 receptor (unknown origin) by cell based assay; summary of the method: as §2
[13] = target: Metabotropic glutamate receptor 8 (Homo sapiens) (UniProt O00222); assay: Negative allosteric modulation of mGlu8 receptor (unknown origin) by cell based assay; summary of the method: as §2

SMILES	%max [1] [%]	IC50 [2] [nM]	other results
N#Cc1ccccc1N1C[C@H]2CN(C(=O)C34CC5CC(CC(C5)C3)C4)C[C@H]2C1	6.9	185	Fu (Plasma): 1.4%
N#Cc1cccnc1N1C[C@H]2CN(C(=O)C34CC5CC(CC(C5)C3)C4)C[C@H]2C1	12.2		
O=C(N1CCC2(CCCC2)CC1)N1C[C@@H]2CN(c3ccccn3)C[C@@H]2C1	0.7	769	
O=C(C1CCCCCC1)N1C[C@@H]2CN(c3ccccn3)C[C@@H]2C1	36.5	> 10000	
O=C(N1C[C@@H]2CN(c3ccccn3)C[C@@H]2C1)C12C3C4C5C3C1C5C42 (stereo partly drawn)	58.7	> 10000	
N#Cc1cnccc1N1C[C@H]2CN(C(=O)C34CC5CC(CC(C5)C3)C4)C[C@H]2C1	36.8	> 10000	
O=C(N1C[C@@H]2CN(c3ncccc3F)C[C@@H]2C1)C12CC3CC(CC(C3)C1)C2	2.1	1000	
O=C(C1CCCCC1)N1C[C@@H]2CN(c3ccccn3)C[C@@H]2C1	57.7	> 10000	
O=C(CC12CC3CC(CC(C3)C1)C2)N1C[C@@H]2CN(c3ccccn3)C[C@@H]2C1	0		
CC(C)(C)CC(=O)N1C[C@@H]2CN(c3ccccn3)C[C@@H]2C1		> 30000	Activity [3]: inactive
O=C(N1C[C@@H]2CN(c3cccc(F)n3)C[C@@H]2C1)C12CC3CC(CC(C3)C1)C2	2.3	93	Fu (Plasma): 1.2%
C[C@H]1CC[C@H](C(=O)N2C[C@H]3CN(c4ccccn4)C[C@H]3C2)CC1	37.9	> 10000	
O=C(N1C[C@@H]2CN(c3ncccn3)C[C@@H]2C1)C12CC3CC(CC(C3)C1)C2	10.3	> 10000	
CC1(C(=O)N2C[C@@H]3CN(c4ccccn4)C[C@@H]3C2)CCCCC1	9.3	5140	
O=C(CC1CCCCC1)N1C[C@@H]2CN(c3ccccn3)C[C@@H]2C1	47.6	> 10000	
N#Cc1ccncc1N1C[C@H]2CN(C(=O)C34CC5CC(CC(C5)C3)C4)C[C@H]2C1	0.1	833	
O=C(N1CC2CCCC(C2)C1)N1C[C@@H]2CN(c3ccccn3)C[C@@H]2C1	-1.5	1910	
C[C@@H]1CN(c2cccnc2C#N)CCN1C(=O)C12CC3CC(CC(C3)C1)C2			IC50 (Cytochrome P450 3A4): 7 µM; IC50 (Cytochrome P450 2D6): 12.4 µM; IC50 (Cytochrome P450 1A2): > 30 µM; IC50 (Cytochrome P450 2C9): > 30 µM
O=C(N1C[C@@H]2CN(c3ccc(F)cn3)C[C@@H]2C1)C12CC3CC(CC(C3)C1)C2	2.2	478	Fu (Plasma): 1.5%
O=C(N1C[C@@H]2CN(c3cnccn3)C[C@@H]2C1)C12CC3CC(CC(C3)C1)C2	-1.1	669	Fu (Plasma): 10.3%
CC1(C)[C@@H]2CN(C(=O)N3C[C@@H]4CN(c5ccccn5)C[C@@H]4C3)C[C@@H]21	-7.5	11900	

Second part, led by results:

%max [1] [%]	IC50 [2] [nM]	SMILES	other results
23.2	> 10000	O=C(N1CCCCCCC1)N1C[C@@H]2CN(c3ccccn3)C[C@@H]2C1	
	> 30000	CC(C)(C)C(=O)N1C[C@@H]2CN(c3ccccn3)C[C@@H]2C1	
56.6	> 10000	O=C(N1C[C@@H]2CN(c3nccs3)C[C@@H]2C1)C12CC3CC(CC(C3)C1)C2	
1.5	364	O=C(N1CCC2(CCCCC2)CC1)N1C[C@@H]2CN(c3ccccn3)C[C@@H]2C1	Fu (Plasma): 1.5%
-5.8		O=C(N1CC2CCC(C2)C1)N1C[C@@H]2CN(c3ccccn3)C[C@@H]2C1	
1.3	553	N#Cc1ncccc1N1C[C@H]2CN(C(=O)C34CC5CC(CC(C5)C3)C4)C[C@H]2C1	Fu (Plasma): 4.5%
2.2	85	O=C(N1C[C@@H]2CN(c3ccccn3)C[C@@H]2C1)C12CC3CC(CC(C3)C1)C2	IC50 [4]: 3.36 µM; Activity [5]: inactive; Fu (Brain): 2.3%; IC50 (Cytochrome P450 3A4): 6.2 µM; inhibition (Rattus norvegicus): 52%; Activity [6]: inactive; Activity [7]: inactive; inhibition [8]: 95%; IC50 (Cytochrome P450 2D6): 24.3 µM; inhibition [9]: 60%; Fu (Plasma): 2.9%; IC50 (Cytochrome P450 1A2): > 30 µM; inhibition [10]: 90%; %max [11]: 1.1%; IC50 (Cytochrome P450 2C9): > 30 µM
25.5	> 10000	O=C(N1C[C@@H]2CN(c3ccncn3)C[C@@H]2C1)C12CC3CC(CC(C3)C1)C2	
-0.1	297	O=C(N1C[C@@H]2CN(c3ccccn3)C[C@@H]2C1)N1CCC2(CCCC2)C1	IC50 [4]: > 10 µM; Activity [5]: inactive; Fu (Brain): 5.1%; Activity [12]: Active; IC50 (Cytochrome P450 3A4): > 30 µM; Activity [6]: inactive; Activity [7]: inactive; IC50 (Cytochrome P450 2D6): > 30 µM; Fu (Plasma): 9%; Activity [13]: Active; IC50 (Cytochrome P450 1A2): > 30 µM; IC50 (Cytochrome P450 2C9): > 30 µM
29.2	> 10000	CC(C)(C)[C@H]1CC[C@H](C(=O)N2C[C@H]3CN(c4ccccn4)C[C@H]3C2)CC1	
